Most compounds without a hit are left out; they make up all but 1.8% or so of the library.
FLuc inh counter – inhibits firefly luciferase, flagging false hits in luciferase inhibition screens; ATPLite firefly luciferase biochemical luminescence, 10 min; actives 1.5% (n = 200,000); AID 1006; inhibition, % at 10 µM; P08659;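 active = inhibition above about 50% when tested at 10 µM, limit read from the data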
Target sequence (P08659 whole entry, looked up): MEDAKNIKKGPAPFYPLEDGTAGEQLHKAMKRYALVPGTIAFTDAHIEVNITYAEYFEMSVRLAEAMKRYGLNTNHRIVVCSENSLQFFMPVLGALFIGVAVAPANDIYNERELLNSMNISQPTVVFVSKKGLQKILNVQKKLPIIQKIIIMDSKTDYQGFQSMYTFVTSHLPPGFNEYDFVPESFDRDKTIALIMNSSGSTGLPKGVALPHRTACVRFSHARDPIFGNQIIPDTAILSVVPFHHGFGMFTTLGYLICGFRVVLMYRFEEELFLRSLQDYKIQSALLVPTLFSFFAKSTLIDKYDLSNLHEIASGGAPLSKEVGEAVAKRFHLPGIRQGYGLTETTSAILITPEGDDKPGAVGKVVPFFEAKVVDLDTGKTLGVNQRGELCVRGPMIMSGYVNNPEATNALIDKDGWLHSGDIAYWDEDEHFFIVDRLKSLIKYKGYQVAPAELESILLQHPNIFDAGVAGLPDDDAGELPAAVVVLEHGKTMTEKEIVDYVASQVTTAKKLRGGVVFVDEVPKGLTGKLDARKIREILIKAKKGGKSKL
hiPSC survival – increases survival of single human iPS cells. hiPSC single-cell survival, ATPlite luminescence; 100% = ROCK inhibitor wells, 0% = DMSO. survival enhancement, % at 20 µM. actives 0.044% (n = 360,000). AID 602274; in the data active = survival enhancement above about 18%;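 also: cells exposed to compounds for 16 hours before the ATP read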
TRAIL sens C8 – caspase-8 TRAIL sensitization; NB7+C8 cells + TRAIL, ATPlite viability luminescence; inhibition (viability loss, TRAIL sensitization), % at 10 µM; actives 1% (n = 360,000); AID 624354;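 active = compounds causing at least 50% loss of cell viability in the single-dose screen, relative to plate controls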
beta cell repl – MIN6 beta-cell proliferation induction; MIN6 cells proliferation, ATPlite luminescence, 48 h; cells starved in 0.2% serum; 100% = growth in 10% serum; AID 2380; actives 0.29% (n = 330,000); proliferation, % at 10 µM;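 active = compounds whose signal lies at least 3.5 SD above the mean of all wells on their plate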;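 also: 0% = DMSO-treated cells in low-serum medium and 100% = 10% serum control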
FLuc stim CS – firefly luciferase counter-screen for stimulation assays; P08659; ATPlite luciferase biochemical, luminescence, 10 min; 0 = ATP-free wells, 1 = DMSO control; activation factor at 10 µM; 200,000 tested, under 10 active; AID 1027;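 active = luciferase activation factor, scaled between plate controls, of at least 2 with compound at 10 µM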
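System: luciferase plus luciferin reagent, cell-free; medium: PBS as buffer for the ATP substrate; dosing: test compounds dosed from 2 mM stocks in 100% DMSO; timing: 10 min post-reagent at room temperature; measured by: luminescence measurement of luciferase light output; evaluation: luciferase activation, seen as luminescence increase over controls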
PPC-1+TRAIL kill – compounds killing PPC-1 cancer cells with TRAIL present (potentiator screen, no TRAIL-free arm); PPC-1 cells + TRAIL, ATPLite viability luminescence; cell killing (% activity), % at 4 µM or 5 µM; actives 0.41% (n = 220,000); AID 1443;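 active = cell killing above 50% in the first pass at 4 µM, then a duplicate retest at 5 µM averaging 50% or more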;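 also: plate controls were cells with TRAIL plus DMSO for no effect and medium-only wells lacking cells for full effect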
* hit, by the source's call; / = not tested or not shown; ! = a repeat was not active.

SMILES | FLuc inh counter | hiPSC survival | TRAIL sens C8 | beta cell repl | FLuc stim CS | PPC-1+TRAIL kill
Cc1ccc(-c2noc(-c3ccccc3Br)n2)cc1 | 67.3* | -2.5 | 51.3* | -3.4 | 0.3 | 35.7
Cc1cc(C(=O)Nc2sc3c(c2C#N)CCC(C)C3)no1 (centres undefined) | 72.5* | -1.8 | 55.3* | -4.2 | 0.3 | 32.7
Cn1c(SCC(=O)Nc2cc(Cl)cc(Cl)c2)nnc1-c1ccc2nonc2c1 | / | 0.3 | -0.6 | -3.4 | / | 13.5
COc1ccc(CC(=O)Nc2cccc(-c3nnc(-c4cccc(C)c4)o3)c2)cc1OC | 0.1 | 4.1 | 3.3 | -7.2 | 1 | 25.7
CN(C)c1ccc(/C=N/NC(=O)c2ccco2)cc1 | 84.4* | -2.7 | 66.1* | -3.3 | 0.2 | 41.0
Cc1cc(C)nc(Nc2nc(-c3ccccc3)cs2)n1 | / | -0.4 | 77.0* | -4.7 | / | /
Cc1ccc2c(c1)sc(=NC(=O)C1CC1)n2C | / | -0.8 | 18.8 | -3.4 | / | 22.7
COc1cccc(C(=O)/C=C2\Sc3ccccc3N2C)c1 | 79.1* | -1.7 | 51.2* | -3.9 | 0.2 | 49.8
O=C(C[C@H]1C/C=C\C[C@H](NC(=O)OCC2c3ccccc3-c3ccccc32)C(=O)OC[C@H](Cc2ccccc2)NC1=O)N[C@H](CO)Cc1ccccc1 | / | -1.1 | 63.5* | -5.7 | / | /
Cc1ccsc1C=C1C(=O)c2ccccc2C1=O | 72.8* | -2.7 | -18.2 | -2.2 | 0.3 | 7.5
Cc1csc(NC(=O)c2ccc(OCC3CCCO3)cc2)n1 (centres undefined) | 73.6* | -0.9 | 53.6* | -4.1 | 0.3 | 32.2
COc1ccc(/C=C/C(=O)Nc2cc(C)nn2-c2nc3ccccc3[nH]2)cc1 | 66.9* | -2.4 | 71.2* | -5.5 | 0.3 | 49.4
O=C(CCc1ccccc1)c1ccc2c(c1)OCCCO2 | 17.8 | -1.4 | 5.7 | -0.1 | 0.8 | 4.1
O=C(NC1=NCCS1)c1sc2ccccc2c1Cl | 56.4* | -1.6 | 35.3 | -3.5 | 0.4 | 35.4
Cc1ccc(/C(N)=N/OC(=O)c2cccs2)cc1 | 74.5* | 0.2 | 29.6 | -3.1 | 0.3 | 38.6
COc1cc(CC(=O)OCC(=O)NC2CCCCCC2)cc(OC)c1OC | / | 2.2 | -3.4 | 2.2 | / | /
COc1ccc(-n2nc(C(=O)NCC(=O)N3CCN(c4ccccc4F)CC3)c3ccccc3c2=O)cc1 | / | -0.6 | 72.3* | 0.0 | / | /
O=C(N/N=C/c1cccc([N+](=O)[O-])c1O)c1cccs1 | 67.3* | -1.9 | 41.6 | -5.0 | 0.3 | 12.7
Cc1ccccc1-n1c(C)cc(/C=N/NC(=O)c2ccncc2)c1C | 55.2* | -0.8 | 5.4 | 2.0 | 0.4 | 4.1
COc1ccc(C(=O)Nc2ccccc2C(=O)Nc2cccnc2)cc1 | / | -0.7 | 53.0* | 0.0 | / | /
CC(C)c1nnc(NC(=O)c2nc(S(=O)(=O)Cc3ccccc3F)ncc2Cl)s1 | / | / | / | -4.6 | / | /
CN(C)S(=O)(=O)c1cccc(NC(=O)Cc2ccc(-c3ccccc3)cc2)c1 | / | 0.0 | 8.3 | -4.6 | / | /
O=C1[C@H]2[C@@H](/C=C/c3ccccc3)N3C(=O)CN(CCO)C(=O)[C@@]3(Cc3ccccc3)[C@H]2C(=O)N1c1ccccc1 | / | 1.9 | -3.6 | -1.6 | / | /
N=c1n(CC(=O)c2ccc(Br)s2)c2ccccc2n1Cc1ccccc1 | / | -0.6 | 55.6* | -6.2 | / | 2.8
CCNC(=S)NNC(=O)c1cc(-c2ccc(OC)cc2)nc2ccccc12 | 96.2* | -3.2 | 88.9* | 0.0 | 0 | 88.3*
SMILES | FLuc inh counter | hiPSC survival | TRAIL sens C8 | beta cell repl | FLuc stim CS | PPC-1+TRAIL kill
COc1cc2c3nnc(-c4ccc(F)cc4)c-3cn(Cc3ccc(C)cc3)c2cc1OC | -2.4 | -2.3 | 84.1* | -6.3 | 1 | 14.6
O=c1c2c3c(sc2nc2n1N=C(c1cccs1)CS2)CCCC3 | 76.2* | -3.5 | 67.2* | -7.2 | 0.2 | 77.8*
CC(=O)OCC(=O)C1(O)CCC2C3CCC4=CC(=O)CCC4(C)C3(Cl)C(O)CC21C (centres undefined) | / | 12.6 | -10.2 | / | / | /
COc1ccc(Br)cc1/C=N/NC(=O)c1ccc(COc2ccc3c(c2)CCC3)o1 | -5.9 | -0.3 | -4.6 | -3.5 | 1.1 | -1.3
N=c1c2c(ncn1CCCO)Oc1c(ccc3ccccc13)C2c1ccccc1 (centres undefined) | / | -0.5 | 15.7 | -3.8 | / | 7.0
NC(=O)COc1ccc(NC(=O)CC23CC4CC(CC(C4)C2)C3)cc1 | / | 0.1 | -4.2 | 2.6 | / | /
CSCCC(NC(=O)c1ccccc1)C(=O)OCC(=O)NCc1ccco1 (centres undefined) | / | -0.3 | 6.7 | 5.3 | / | /
O=C(Oc1c(CN2CCOCC2)cc(Cl)c2cccnc12)c1ccccc1Br | / | -0.3 | 55.1* | -6.2 | / | -0.3
OCC[C@@H]1C[C@H](O)[C@@H](O)[C@]2(CCc3ccccc3O2)O1 | / | 5.1 | -6.7 | -5.2 | / | /
CC(C)(C)CC(=O)Nc1cccc(-c2cn3cccnc3n2)c1 | 61.1* | -3.5 | 24.7 | -0.3 | 0.4 | 21.6
COc1cccc(/C=N/c2oc(-c3ccccc3)cc2C#N)c1O | 10.3 | -1.4 | 2.3 | -0.4 | 0.9 | 9.8
COc1ccc(-c2cc(C(=O)OCC(=O)N3CCOCC3)c3ccccc3n2)cc1 | / | -3.2 | 62.3* | -5.2 | / | /
O=C(Nc1ccc2c(c1)OCCO2)c1cccc2nc3ccccc3nc12 | 0.1 | 9.6 | 60.1* | 1.8 | 1 | 23.1
CCOc1cc(-c2c(C)c(CC)nc(N)c2C#N)ccc1O | -8.0 | 0.5 | -1.6 | 0.2 | 1.1 | -10.1
O=C(N/N=C/C(Cl)=C/c1ccccc1)c1ccncc1 | 22.3 | -0.8 | 15.5 | -4.9 | 0.8 | 13.1
COc1ccc(N(C(C)C(=O)NN=C2CCCCCCC2)S(C)(=O)=O)cc1 (centres undefined) | -6.6 | -5.7 | 6.9 | -1.6 | 1.1 | 7.8
CCN1CCN(c2ccc(S(=O)(=O)N3CCOCC3)cc2NC(=O)c2cccc([N+](=O)[O-])c2)CC1 | / | 4.3 | -13.1 | -5.8 | / | /
COc1ccc(OC)c(/C=C/C(=O)c2ccc3c(c2)OCCO3)c1 | / | -1.0 | 65.3* | -4.9 | / | /
CCCc1cc(=O)[nH]c(SCC(=O)Nc2sc(C(N)=O)c(C)c2C(=O)OCCOC)n1 | / | 0.1 | 85.2* | -6.2 | / | /
Cc1cc(C(O)c2ncc(-c3ccccc3)[nH]2)ccc1F (centres undefined) | / | 5.0 | -7.1 | / | / | /
COc1ccc(Br)cc1CN(C)CC(=O)Nc1cccc(S(=O)(=O)N2CCCC2)c1 | / | 1.8 | 9.8 | -4.5 | / | /
Oc1c(CNc2ccccc2)cc(COCc2ccccc2)c2cccnc12 | / | -1.0 | 6.8 | -4.8 | / | /
Cn1cnnc1SCC(=O)c1ccc2c(c1)OCO2 | -5.6 | 21.6* | -13.8 | -0.2 | 1.1 | 11.4
Cc1ccccc1OC(C)C(=O)N1CCN(c2ccccn2)CC1 (centres undefined) | / | -0.5 | 7.1 | 4.6 | / | /

Assay outcomes: PubChem BioAssay, Sanford-Burnham Center for Chemical Genomics
